Source: ChEMBL document CHEMBL4765245 (Eur J Med Chem, 2020)

What was measured:
rhinovirus A2 = test: Antiviral activity against Rhinovirus A2 infected in human HeLa cell line assessed as inhibition of virus-induced cytopathic effect measured after 72 hrs by crystal violet uptake assay; format: functional, organism-based
How it was run: (§1)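 HeLa Ohio monolayers, 1 day old, in 2% FCS medium. Compound added as serial half-log dilutions from 100 μM immediately before rhinovirus infection. Activity calculated per Pauwels; IC50 is the mean of at least 3 experiments.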

rhinovirus B14 = test: Antiviral activity against Rhinovirus B14 infected in human HeLa cell line assessed as inhibition of virus-induced cytopathic effect measured after 72 hrs by crystal violet uptake assay; format: functional, organism-based; how it was run: as §1
Coxsackievirus B3 [1] = test: Antiviral activity against wild type Coxsackievirus B3 97927 infected in human HeLa cell line assessed as inhibition of virus-induced cytopathic effect measured after 48 hrs by crystal violet uptake assay; format: functional, organism-based; details: read-out: IC50
How it was run: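 Coxsackievirus B3 infection of 2-day-old HeLa Ohio monolayers in 2% FCS medium. Half-log dilutions from 100 μM added just before infection; guanidine hydrochloride served as positive control. Antiviral activity calculated per Pauwels; IC50 is the mean of at least 3 separate tests.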

Coxsackievirus B3 [2] = test: Antiviral activity against pleconaril-resistant Coxsackievirus B3 97927 11207T/I1092 mutant infected in human HeLa cell line assessed as inhibition of virus-induced cytopathic effect measured after 48 hrs by crystal violet uptake assay; format: functional, organism-based
How it was run: (§2)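 HeLa Ohio monolayers, 2 days old and confluent, in MEM with 2% FCS. Serial half-log compound dilutions from 100 μM were added just before CVB3 infection. Activity was calculated per Pauwels against six cell and six virus controls; mean IC50 from ≥3 experiments.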

Coxsackievirus B3 [3] = test: Antiviral activity against pleconaril-resistant Coxsackievirus B3 97927 11207K/I1092 mutant infected in human HeLa cell line assessed as inhibition of virus-induced cytopathic effect measured after 48 hrs by crystal violet uptake assay; format: functional, organism-based; how it was run: as §2
rhinovirus B5 = test: Antiviral activity against Rhinovirus B5 infected in human HeLa cell line assessed as inhibition of virus-induced cytopathic effect measured after 72 hrs by crystal violet uptake assay; format: functional, organism-based
How it was run: as §1, with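 “infection. CPE read at 72 h by crystal violet staining, elution and OD 550/630 nm, with six cell and six virus controls per plate.” for “infection.”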

Coxsackievirus B3 [4] = test: Antiviral activity against pleconaril-resistant Coxsackievirus B3 97927 11207M/I1092 mutant infected in human HeLa cell line assessed as inhibition of virus-induced cytopathic effect measured after 48 hrs by crystal violet uptake assay; format: functional, organism-based; how it was run: as §2
Coxsackievirus B3 [5] = test: Antiviral activity against Coxsackievirus B3 Nancy infected in human HeLa cell line assessed as inhibition of virus-induced cytopathic effect measured after 48 hrs by crystal violet uptake assay; format: functional, organism-based; how it was run: as §2
HeLa = test: (§3) Cytotoxicity against human HeLa cells assessed as reduction in cell viability incubated for 72 hrs measured by crystal violet based micro plate reader method; details: hela, 72 h
How it was run: (§4)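 Two-day-old confluent HeLa Ohio monolayers exposed to half-log dilutions (100 μM downward) in 2% FCS medium for 72 h at 37 °C, 5% CO2. Cells fixed and stained with crystal violet/formalin, dye eluted with acidified citrate-ethanol, OD read at 550/630 nm. Viability expressed relative to six mock-treated controls; CC50 is the mean of at least 3 tests.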

[6] = as §3; details: HeLa cells; how it was run: as §4
[7] = Mutagenicity in Escherichia coli PQ37 at 10 mg/ml by SOS-chromotest; format: toxicity
[8] = Selectivity index, ratio of CC50 for human HeLa cells to IC50 for pleconaril-resistant Coxsackievirus B3 97927 11207K/I1092 mutant infected in HeLa cell line assessed as inhibition of virus-induced cytopathic effect; format: toxicity; details: read-out: Selectivity Index
How it was run: (§5)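 SI calculated as CC50/IC50. Cytotoxicity: 2-day-old confluent HeLa Ohio monolayers were exposed to half-log dilutions from 100 μM in 2% FCS MEM for 72 h at 37 °C, then crystal violet stained, eluted and read at 550/630 nm. Antiviral: compound added just before CVB3 infection of 2-day-old HeLa; CPE scored by crystal violet at 48 h (Pauwels formula). Means from ≥3 tests each.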

[9] = AUC (0 to infinity) in Balb/c mouse at 100 mg/kg, IG measured upto 7 hrs by HPLC-MS method; format: ADME, organism-based; parameters: route […], dose 100 mg/kg, time <=7; details: in vivo, po
How it was run: (§6)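 Male BALB/c mice (~20 g), food withheld 1 h before and after dosing; single 100 mg/kg intragastric dose as suspension in 0.5% CMC with one drop Tween-80. Blood taken at 0.5, 1, 2, 3, 5, 7 h (3 animals per time point); plasma MeCN-precipitated, HPLC-MS (ESI positive). Non-compartmental analysis: AUC by trapezium with extrapolation; CL = dose/AUC; Vd = CL/kel.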

[10] = Selectivity index, ratio of CC50 for human HeLa cells to IC50 for Coxsackievirus B3 Nancy infected in HeLa cell line assessed as inhibition of virus-induced cytopathic effect; format: toxicity; details: read-out: Selectivity Index; how it was run: as §5
[11] = Selectivity index, ratio of CC50 for human HeLa cells to IC50 for Rhinovirus A2 infected in HeLa cell line assessed as inhibition of virus-induced cytopathic effect; format: toxicity; details: read-out: Selectivity Index
[12] = Clearance in Balb/c mouse at 100 mg/kg, IG measured upto 7 hrs by HPLC-MS method; format: ADME, organism-based; details: in vivo, po; how it was run: as §6
[13] = Genotoxicity in Escherichia coli PQ37 assessed as zone of inhibition at 10 mg/ml measured on day 3 by SOS-chromo0test relative to control; format: toxicity; details: 72 h, time 3 day
[14] = Selectivity index, ratio of CC50 for human HeLa cells to IC50 for Rhinovirus B14 infected in HeLa cell line assessed as inhibition of virus-induced cytopathic effect; format: toxicity; details: read-out: Selectivity Index
[15] = Selectivity index, ratio of CC50 for human HeLa cells to IC50 for pleconaril-resistant Coxsackievirus B3 97927 11207M/I1092 mutant infected in HeLa cell line assessed as inhibition of virus-induced cytopathic effect; format: toxicity; details: read-out: Selectivity Index; how it was run: as §5
[16] = Selectivity index, ratio of CC50 for human HeLa cells to IC50 for pleconaril-resistant Coxsackievirus B3 97927 11207T/I1092 mutant infected in HeLa cell line assessed as inhibition of virus-induced cytopathic effect; format: toxicity; details: read-out: Selectivity Index; how it was run: as §5
[17] = Selectivity index, ratio of CC50 for human HeLa cells to IC50 for Coxsackievirus B3 97927 wild type infected in HeLa cell line assessed as inhibition of virus-induced cytopathic effect; format: toxicity; details: read-out: Selectivity Index; how it was run: as §5
[18] = Elimination rate constant in Balb/c mouse at 100 mg/kg, IG measured upto 7 hrs by HPLC-MS method; format: ADME, organism-based; details: in vivo, po; how it was run: as §6
[19] = Selectivity index, ratio of CC50 for human HeLa cells to IC50 for Rhinovirus B5 infected in HeLa cell line assessed as inhibition of virus-induced cytopathic effect; format: toxicity; details: read-out: Selectivity Index
[20] = Volume of distribution in Balb/c mouse at 100 mg/kg, IG measured upto 7 hrs by HPLC-MS method; format: ADME, organism-based; details: in vivo, po; how it was run: as §6
[21] = Rhinovirus A, HeLa, 72 h, read-out: IC50
[22] = Rhinovirus B, HeLa, 72 h, read-out: IC50
[23] = Enterovirus B, 97927, HeLa, 48 h
[24] = Enterovirus B, Nancy, HeLa, 48 h, read-out: IC50

## CN(C)C(=O)c1cc(CCCOc2ccc(-c3noc(C(F)(F)F)n3)cc2N)on1
Rhinovirus A2; [21]
  IC50: 18.2 µM
Rhinovirus B14; [22]
  IC50: 0.33 µM
Coxsackievirus B3 [1]; [23]
  IC50: 4.47 µM
Coxsackievirus B3 [2]; read-out: IC50
  IC50: 14.3 µM
Coxsackievirus B3 [3]; read-out: IC50
  IC50: 51.6 µM
Rhinovirus B5
  IC50: Not Active
Coxsackievirus B3 [4]
  IC50: 2.08 µM
Coxsackievirus B3 [5]; [24]
  IC50: 27.8 µM
HeLa
  CC50: 90.8 µM

## CCOC(=O)c1cc(CCCOc2ccc(-c3noc(C(F)(F)F)n3)cn2)on1
Rhinovirus A2
  IC50: Not Active
Rhinovirus B14; [22]
  IC50: 1.99 µM
Coxsackievirus B3 [1]; [23]
  IC50: 10.3 µM
Rhinovirus B5
  IC50: Not Active
Coxsackievirus B3 [5]
  IC50: Not Active
[6]
  CC50 at 72 h: > 100 µM

## Cc1cc(-c2noc(C(F)(F)F)n2)ccc1OCCCc1cc(C(=O)N(C)C)no1
Rhinovirus A2; [21]
  IC50: 0.86 µM
[7]
  Activity: Non-Toxic
[8]
  selectivity ratio: 2.8
Rhinovirus B14; [22]
  IC50: 0.09 µM
Coxsackievirus B3 [1]; [23]
  IC50: 0.02 µM
[9]
  AUC: 3015.5 ng·h/mL
[10]
  selectivity ratio: 4.9
Coxsackievirus B3 [2]; read-out: IC50
  IC50: 0.01 µM
Coxsackievirus B3 [3]; read-out: IC50
  IC50: 4.79 µM
[11]
  selectivity ratio: 15.6
Rhinovirus B5; [22]
  IC50: 5.25 µM
[12]
  clearance: 0.66 L/h
[13]
  inhibition zone (IZ): 0 mm
[14]
  selectivity ratio: 149
[15]
  selectivity ratio: 1340
[16]
  selectivity ratio: 1340
Coxsackievirus B3 [4]
  IC50: 0.01 µM
Coxsackievirus B3 [5]; [24]
  IC50: 2.76 µM
[17]
  selectivity ratio: 669
[18]
  Kel: 0.4373 h⁻¹
[19]
  selectivity ratio: 2.6
[20]
  Vd: 1.52 L
HeLa
  CC50: 13.4 µM

## Cc1cc(-c2noc(C(F)(F)F)n2)cc(C)c1OCCCc1cc(C(=O)N(C)C)no1
Rhinovirus A2; [21]
  IC50: 0.12 µM
[7]
  Activity: Non-Toxic
Rhinovirus B14; [22]
  IC50: 0.12 µM
Coxsackievirus B3 [1]; [23]
  IC50: 0.02 µM
Coxsackievirus B3 [2]; read-out: IC50
  IC50: 1.01 µM
Coxsackievirus B3 [3]; read-out: IC50
  IC50: 6.33 µM
[13]
  inhibition zone (IZ): 0 mm
Coxsackievirus B3 [4]
  IC50: 0.03 µM
HeLa
  CC50: 13.2 µM

## CN(C)C(=O)c1cc(CCCOc2ccc(-c3noc(C(F)(F)F)n3)cc2[N+](=O)[O-])on1
Rhinovirus A2; [21]
  IC50: 0.67 µM
[7]
  Activity: Non-Toxic
Rhinovirus B14; [22]
  IC50: 0.28 µM
Coxsackievirus B3 [1]; [23]
  IC50: 0.003 µM
Coxsackievirus B3 [2]; read-out: IC50
  IC50: 0.03 µM
Coxsackievirus B3 [3]; read-out: IC50
  IC50: 6.46 µM
Rhinovirus B5; [22]
  IC50: 7.63 µM
[13]
  inhibition zone (IZ): 0 mm
Coxsackievirus B3 [4]
  IC50: 0.001 µM
Coxsackievirus B3 [5]; [24]
  IC50: 1.66 µM
HeLa
  CC50: 22.5 µM

## CNC(=O)c1cc(CCCOc2c(C)cc(-c3noc(C(F)(F)F)n3)cc2C)on1
Rhinovirus A2; [21]
  IC50: 0.2 µM
[7]
  Activity: Non-Toxic
Rhinovirus B14; [22]
  IC50: 0.02 µM
Coxsackievirus B3 [1]; [23]
  IC50: 0.06 µM
Coxsackievirus B3 [2]
  IC50: Not Active
Coxsackievirus B3 [3]
  IC50: Not Active
[13]
  inhibition zone (IZ): 0 mm
Coxsackievirus B3 [4]
  IC50: 0.37 µM
HeLa
  CC50: > 100 µM

## CNC(=O)c1cc(CCCOc2ccc(-c3noc(C(F)(F)F)n3)cc2C(F)(F)F)on1
Rhinovirus A2; [21]
  IC50: 0.96 µM
Rhinovirus B14
  IC50: Not Active
Coxsackievirus B3 [1]; [23]
  IC50: 0.02 µM
Coxsackievirus B3 [2]; read-out: IC50
  IC50: 1.04 µM
Coxsackievirus B3 [3]
  IC50: Not Active
Rhinovirus B5
  IC50: Not Active
Coxsackievirus B3 [4]
  IC50: 0.06 µM
Coxsackievirus B3 [5]; [24]
  IC50: 14.1 µM
HeLa
  CC50: > 100 µM

## CN(C)C(=O)c1cc(CCCOc2ccc(-c3noc(C(F)(F)F)n3)cc2C(F)(F)F)on1
Rhinovirus A2; [21]
  IC50: 0.32 µM
[7]
  Activity: Non-Toxic
Rhinovirus B14; [22]
  IC50: 6.76 µM
Coxsackievirus B3 [1]
  IC50: 0.16 µM
Coxsackievirus B3 [2]; read-out: IC50
  IC50: 0.54 µM
Coxsackievirus B3 [3]; read-out: IC50
  IC50: 7.18 µM
Rhinovirus B5
  IC50: Not Active
[13]
  inhibition zone (IZ): 0 mm
Coxsackievirus B3 [4]
  IC50: 0.16 µM
Coxsackievirus B3 [5]; [24]
  IC50: 2.24 µM
HeLa
  CC50: 19.2 µM
